Test results from article PMC6203112 (International Journal of Chronic Obstructive Pulmonary …, 2018).
Marks after values point to notes of the source that are not given here.

Assays:
[1] = Study 1 Part 1: single ascending dose PK via SDDPI; type: in vivo; conditions: human, plasma, inhaled
Summary of the method: (§1)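 Blood was collected in lithium heparin, chilled on ice, and centrifuged at 2,000 ×g for 15 min at ~4°C. Plasma was stabilised with 1 M citric acid (100 µL per 1 mL plasma) and stored at ≤−65°C. After solid-phase extraction, samples were assayed by validated LC-MS/MS with heated electrospray and a deuterated internal standard (LLOQ 10 pg/mL). PK parameters were derived non-compartmentally.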

[2] = Study 1 Part 2: repeat ascending dose; type: in vivo, human; conditions: SDDPI; for CL/F / Racc / AUC(0-t): geometric mean (% CV); for AUC(0-t) / Tmax: human, plasma, inhaled; for AUC(0-t): AUC0–24 h; for Tmax: median (range)
Summary of the method: as §1

[3] = Study 2 Part 1: single ascending dose PK via MDDPI; type: in vivo; conditions: human, plasma, inhaled
Summary of the method: as §1

[4] = Study 2 Part 2: repeat ascending dose; type: in vivo, human; conditions: MDDPI; for Racc / CL/F / AUC(0-t): geometric mean (% CV); for AUC(0-t) / Tmax: human, plasma, inhaled; for Tmax: median (range)
Summary of the method: as §1

[5] = Study 1 Part 1: adverse events after single doses via SDDPI; type: in vivo, human
Summary of the method: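 Study 1 Part 1 used a crossover design in healthy men aged 18–55. Single inhaled doses of test compound (20–2,000 µg) or matching placebo were given via a capsule-based single-dose dry-powder inhaler. Investigators recorded each AE and its relation to study medication. Counts are number (%) of the safety population, defined as randomized subjects receiving at least one dose.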

[6] = Study 2 Part 1: adverse events after single doses via MDDPI; type: in vivo, human
Summary of the method: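 Study 2 Part 1 was a three-period single ascending dose design in healthy men and women, with four randomized treatment sequences. At each visit, test compound (2,400, 4,000, 4,800 µg) or placebo was inhaled via a reservoir multi-dose dry-powder inhaler, with the dose rising each visit. AEs and investigator-judged relation to study drug were recorded, reported as number (%) of the safety population.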

## CS(=O)(=O)Nc1ccc(C(=O)O[C@@H](Cc2c(Cl)c[n+]([O-])cc2Cl)c2ccc(OC(F)F)c(OCC3CC3)c2)cc1OCC1CC1 [CHF6001]
[1]
  half-life: 30 to 45 h
[1]; 20 ug
  AUC(0-t): 0.0316 ng·h/mL
  Cmax: 0.0189 ng/mL
  half-life: 5.6 h
[1]; 100 ug
  AUC(0-t): 1.48 ng·h/mL
  Cmax: 0.0638 ng/mL
  half-life: 28.2 h
[1]; 200 ug
  AUC(0-t): 2.78 ng·h/mL
  Cmax: 0.14 ng/mL
  half-life: 30.1 h
[1]; 400 ug
  AUC(0-t): 5.38 ng·h/mL
  Cmax: 0.195 ng/mL
  half-life: 45.3 h
[1]; 800 ug
  AUC(0-t): 10.6 ng·h/mL
  Cmax: 0.432 ng/mL
  half-life: 26.3 h
[1]; 1600 µg
  AUC(0-t): 18 ng·h/mL
  Cmax: 0.73 ng/mL
  half-life: 27.4 h
[1]; 2000 µg
  AUC(0-t): 25.6 ng·h/mL
  Cmax: 0.983 ng/mL
  half-life: 37.3 h
[2]; 100 µg OD, Day 7, N=7
  CL/F: 723 (41.1) mL/min
  Racc: 2.89 (16.6)
[2]; 300 µg OD, Day 7, N=8
  CL/F: 860 (44.7) mL/min
  Racc: 2.49 (31.8)
[2]; 600 µg OD, Day 7, N=9
  CL/F: 956 (28.2) mL/min
  Racc: 2.47 (20.2)
[2]; 1,200 µg OD, Day 7, N=9
  CL/F: 772 (26.6) mL/min
  Racc: 2.74 (28.2)
[2]; 1,600 µg OD, Day 7, N=6
  CL/F: 910 (17.0) mL/min
  Racc: 2.75 (16.5)
[2]; 100 ug, 100 µg OD, Day 1, N=7
  AUC(0-t): 0.796 ng·h/mL
  Tmax: 1.5 h
[2]; 100 ug, 100 µg OD, Day 7, N=7
  AUC(0-t): 2.3 ng·h/mL
  Tmax: 1 h
[2]; 300 ug, 300 µg OD, Day 1, N=8
  AUC(0-t): 2.34 ng·h/mL
  Tmax: 2 h
[2]; 300 ug, 300 µg OD, Day 7, N=8
  AUC(0-t): 5.82 ng·h/mL
  Tmax: 1 h
[2]; 600 ug, 600 µg OD, Day 1, N=9
  AUC(0-t): 4.24 ng·h/mL
  Tmax: 1.5 h
[2]; 600 ug, 600 µg OD, Day 7, N=9
  AUC(0-t): 10.5 ng·h/mL
  Tmax: 2 h
[3]
  Tmax: 3 h
[3]; 2400 µg
  AUC(0-t): 35.2 ng·h/mL
  Cmax: 1.23 ng/mL
  Tmax: 3 h
  half-life: 49.1 h
[3]; 4000 µg
  AUC(0-t): 75.8 ng·h/mL
  Cmax: 2.55 ng/mL
  Tmax: 3 h
  half-life: 44 h
[3]; 4800 µg
  AUC(0-t): 77.4 ng·h/mL
  Cmax: 2.72 ng/mL
  Tmax: 3 h
  half-life: 40 h
[4]; 1,200 µg BID, Day 14, N=9
  Racc: 6.66 (38.4)
[4]; 1,200 µg BID, Day 14, n=8
  CL/F: 588 (50.7) ^a mL/min
[4]; 2,000 µg BID, Day 14, N=9
  CL/F: 652 (39.0) mL/min
  Racc: 6.28 (19.5)
[4]; 2,400 µg BID, Day 14, n=8
  CL/F: 646 (37.0) ^a mL/min
  Racc: 5.47 (36.6) ^a
[4]; 1200 µg, AUC0–12 h, 1,200 µg BID, Day 14, N=9
  AUC(0-t): 34 ng·h/mL
[4]; 1200 µg, tmax, 1,200 µg BID, Day 14, N=9
  Tmax: 1.6 h
[4]; 2000 µg, AUC0–12 h, 2,000 µg BID, Day 14, N=9
  AUC(0-t): 51.1 ng·h/mL
[4]; 2000 µg, tmax, 2,000 µg BID, Day 14, N=9
  Tmax: 1.5 h
[4]; 2400 µg, AUC0–12 h, 2,400 µg BID, Day 14, n=8
  AUC(0-t): 61.9 ng·h/mL
[4]; 2400 µg, tmax, 2,400 µg BID, Day 14, n=8
  Tmax: 2.3 h
[5]; single dose 20 µg, N=8
  AE considered related to study medication: 0 Number (%) of subjects
  AE leading to death: 0 Number (%) of subjects
  AE leading to withdrawal: 0 Number (%) of subjects
  At least one AE: 1 (12.5) Number (%) of subjects
  At least one SAE: 0 Number (%) of subjects
  Severe AE: 0 Number (%) of subjects
[5]; single dose 100 µg, N=8
  AE considered related to study medication: 0 Number (%) of subjects
  AE leading to death: 0 Number (%) of subjects
  AE leading to withdrawal: 0 Number (%) of subjects
  At least one AE: 0 Number (%) of subjects
  At least one SAE: 0 Number (%) of subjects
  Severe AE: 0 Number (%) of subjects
[5]; single dose 200 µg, N=8
  AE considered related to study medication: 0 Number (%) of subjects
  AE leading to death: 0 Number (%) of subjects
  AE leading to withdrawal: 1 (12.5) Number (%) of subjects
  At least one AE: 3 (37.5) Number (%) of subjects
  At least one SAE: 0 Number (%) of subjects
  Severe AE: 0 Number (%) of subjects
[5]; single dose 400 µg, N=7
  AE considered related to study medication: 0 Number (%) of subjects
  AE leading to death: 0 Number (%) of subjects
  AE leading to withdrawal: 0 Number (%) of subjects
  At least one AE: 2 (28.6) Number (%) of subjects
  At least one SAE: 0 Number (%) of subjects
  Severe AE: 0 Number (%) of subjects
[5]; single dose 800 µg, N=7
  AE considered related to study medication: 0 Number (%) of subjects
  AE leading to death: 0 Number (%) of subjects
  AE leading to withdrawal: 0 Number (%) of subjects
  At least one AE: 3 (42.9) Number (%) of subjects
  At least one SAE: 0 Number (%) of subjects
  Severe AE: 0 Number (%) of subjects
[5]; single dose 1,600 µg, N=7
  AE considered related to study medication: 0 Number (%) of subjects
  AE leading to death: 0 Number (%) of subjects
  AE leading to withdrawal: 0 Number (%) of subjects
  At least one AE: 2 (28.6) Number (%) of subjects
  At least one SAE: 0 Number (%) of subjects
  Severe AE: 0 Number (%) of subjects
[5]; single dose 2,000 µg, N=6
  AE considered related to study medication: 0 Number (%) of subjects
  AE leading to death: 0 Number (%) of subjects
  AE leading to withdrawal: 0 Number (%) of subjects
  At least one AE: 0 Number (%) of subjects
  At least one SAE: 0 Number (%) of subjects
  Severe AE: 0 Number (%) of subjects
[6]; single dose 2,400 µg, N=9
  AE considered related to study medication: 1 (11.1) Number (%) of subjects
  AE leading to death: 0 Number (%) of subjects
  AE leading to withdrawal: 1 (11.1) Number (%) of subjects
  At least one AE: 3 (33.3) Number (%) of subjects
  At least one SAE: 0 Number (%) of subjects
  Severe AE: 1 (11.1) Number (%) of subjects
[6]; single dose 4,000 µg, N=8
  AE considered related to study medication: 1 (12.5) Number (%) of subjects
  AE leading to death: 0 Number (%) of subjects
  AE leading to withdrawal: 0 Number (%) of subjects
  At least one AE: 1 (12.5) Number (%) of subjects
  At least one SAE: 0 Number (%) of subjects
  Severe AE: 0 Number (%) of subjects
[6]; single dose 4,800 µg, N=8
  AE considered related to study medication: 0 Number (%) of subjects
  AE leading to death: 0 Number (%) of subjects
  AE leading to withdrawal: 0 Number (%) of subjects
  At least one AE: 1 (12.5) Number (%) of subjects
  At least one SAE: 0 Number (%) of subjects
  Severe AE: 0 Number (%) of subjects
